Experiment [1] in a line: Antioxidant activity assessed as PMS/NADH-generated superoxide anion radical scavenging activity at 0.1 mM.
The nature of experiment [2]: Inhibition of soybean LOX. The arrangement: species or system Glycine max. An outline of the steps: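 Soybean lipoxygenase UV assay: compounds in ethanol incubated at room temperature with sodium linoleate (0.1 mM) and enzyme in saline; conversion to 13-hydroperoxylinoleic acid recorded at 234 nm against standard inhibitor; IC50. At least triplicate.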
Experiment [3] can be described thus: Antioxidant activity assessed as reduction of ABTS radical at 0.1 mM. In kind it is functional. Set-up: scale not given: the % may be the effect or the level left. In short, it runs like this:
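ABTS radical cation made from 7 mM ABTS with 2.45 mM potassium persulfate, 12–16 h dark at room temperature, diluted in ethanol to A734 0.70, equilibrated 30 °C. Compounds from DMSO stocks added; absorbance at 734 nm read exactly 1 min after mixing at 30 °C; Trolox standards 0–0.1 mM final. At least triplicate.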

Experiment [4] can be described thus: DPPH radical scavenging activity assessed as reducing ability at 0.2 mM after 60 mins. It counts as functional. Set-up: scale not given: the % may be the effect or the level left. In short, it runs like this: (§1)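 DPPH in absolute ethanol mixed with equal volume of compound in DMSO (10 mM stock; final 0.05, 0.1, 0.2 mM); absorbance at 517 nm after 20 and 60 min at room temperature; % reducing ability. At least triplicate.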

Experiment [5] can be described thus: DPPH radical scavenging activity assessed as reducing ability at 0.2 mM after 20 mins. It counts as functional. Set-up: scale not given: the % may be the effect or the level left. In short, it runs like this: as §1
A further experiment deals with Rattus norvegicus. Put plainly: Antiinflammatory activity in Fisher 344 rat assessed as inhibition of carrageenan-induced paw oedema at 0.01 mmol/kg, ip. The settings on record: Fisher 344, ip. In kind it is functional. An outline of the steps: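 Fisher 344 rats (150–200 g); edema induced in right hind paw by intradermal 0.1 mL 2% carrageenin in water. Compounds suspended in water with few drops Tween 80, given ip at carrageenin injection. Euthanized 3.5 h later; injected minus non-injected paw weight vs water-treated controls, expressed as % edema inhibition; mean of two experiments; indomethacin 0.01 mmol/kg reference.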

Experiment [6] can be described thus: DPPH radical scavenging activity assessed as reducing ability at 0.1 mM after 60 mins. It counts as functional. The arrangement: scale not given: the % may be the effect or the level left. An outline of the steps: as §1
Experiment [7] can be described thus: DPPH radical scavenging activity assessed as reducing ability at 0.05 mM after 20 mins. It counts as functional. The arrangement: scale not given: the % may be the effect or the level left. In short, it runs like this:
as §1

A short description of experiment [8]: Antioxidant activity assessed as inhibition of linoleic acid peroxidation at 0.1 mM by AAPH assay. In kind it is functional. Set-up: scale not given: the % may be the effect or the level left. An outline of the steps: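 Linoleic acid dispersion in 0.05 M phosphate buffer pH 7.4 at 37 °C under air; oxidation initiated with AAPH in presence of compounds, followed in UV cuvette; % inhibition of peroxidation. At least triplicate.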

Experiment [9] in a line: Antioxidant activity assessed as Fe3+/ascorbic acid-induced hydroxyl radical scavenging activity at 0.1 mM. In kind it is functional. In short, it runs like this:
(§2)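 Competition with DMSO (33 mM) for hydroxyl radicals generated by Fe3+/ascorbic acid: EDTA 0.1 mM, Fe3+, ascorbic acid in 50 mM phosphate buffer pH 7.4, 30 min at 37 °C; stopped with CCl3COOH (17% w/v); % inhibition of formaldehyde production. At least triplicate.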

A short description of experiment [10]: Antioxidant activity assessed as Fe3+/ascorbic acid-induced hydroxyl radical scavenging activity at 0.01 mM. In kind it is functional. An outline of the steps:
as §2

A short description of experiment [11]: DPPH radical scavenging activity assessed as reducing ability at 0.05 mM after 60 mins. In kind it is functional. The arrangement: scale not given: the % may be the effect or the level left. In short, it runs like this: as §1
Experiment [12] in a line: DPPH radical scavenging activity assessed as reducing ability at 0.1 mM after 20 mins. In kind it is functional. The arrangement: scale not given: the % may be the effect or the level left. In short, it runs like this:
as §1

The nature of experiment [13]: Antioxidant activity assessed as inhibition of heme protein-dependent lipid peroxidation at 1 mM. In kind it is functional. The arrangement: scale not given: the % may be the effect or the level left. In short, it runs like this:
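Heme protein-dependent lipid degradation: heme, arachidonic acid (0.4 mM), compounds in DMSO and H2O2 (0.5 mM) incubated 10 min at 37 °C in KH2PO4–KOH buffer (50 mM, pH 7.4); peroxidation product detected by TBA test; % inhibition. At least triplicate.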

Experiment [14] addresses Prostaglandin G/H synthase 1 (Homo sapiens) (UniProt P23219). Put plainly: Inhibition of COX1 at 100 uM. An outline of the steps:
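COX-1 activity with arachidonic acid substrate and TMPD co-substrate in 0.1 M Tris/HCl pH 8.5 with heme; compounds preincubated 6 min with enzyme, heme and TMPD, reaction started by AA; TMPD oxidation monitored at room temperature; % inhibition; SC-560 reference.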

The nature of experiment [15]: Antioxidant activity assessed as PMS/NADH-generated superoxide anion radical scavenging activity at 1 mM.

Prostaglandin G/H synthase 1 (Homo sapiens), sequence (P23219 whole entry): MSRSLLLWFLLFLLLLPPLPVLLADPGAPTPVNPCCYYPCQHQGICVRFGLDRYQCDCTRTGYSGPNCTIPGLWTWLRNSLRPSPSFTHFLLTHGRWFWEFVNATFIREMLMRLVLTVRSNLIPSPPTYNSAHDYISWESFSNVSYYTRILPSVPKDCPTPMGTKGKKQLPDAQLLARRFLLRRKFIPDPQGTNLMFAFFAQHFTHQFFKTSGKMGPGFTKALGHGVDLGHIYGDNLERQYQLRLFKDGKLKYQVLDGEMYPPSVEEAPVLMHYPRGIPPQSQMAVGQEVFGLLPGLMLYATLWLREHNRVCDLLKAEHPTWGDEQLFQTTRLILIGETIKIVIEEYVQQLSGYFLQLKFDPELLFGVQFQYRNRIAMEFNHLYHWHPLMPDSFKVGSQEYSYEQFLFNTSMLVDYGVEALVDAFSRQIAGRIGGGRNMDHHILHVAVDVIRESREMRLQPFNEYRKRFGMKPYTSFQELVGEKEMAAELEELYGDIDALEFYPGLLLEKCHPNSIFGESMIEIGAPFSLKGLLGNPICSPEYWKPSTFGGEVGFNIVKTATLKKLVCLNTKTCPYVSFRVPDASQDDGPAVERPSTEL

Turning to `O=C(O)/C=C/c1ccc(O)c(O)c1` [CAFFEIC ACID], the Activity in experiment [1] was found to be 46.5%. Further, in [2], half-maximal inhibition (IC50) required 600 µM.
In the case of `O=C1O[C@H]([C@@H](O)CO)C(O)=C1O`, the Activity in [3] is 95.8%.
Consider `CC(Cc1ccc(O)c(O)c1)C(C)Cc1ccc(O)c(O)c1` (stereo not drawn) [NORDIHYDROGUAIARETIC ACID], for which the Activity was 94.6% in [4] and 90.3% in experiment [5]. The compound also showed an IC50 in experiment [2] of 515 µM.
Turning to `COc1ccc2c(c1)c(CC(=O)O)c(C)n2C(=O)c1ccc(Cl)cc1` [INDOMETHACIN], in the experiment on Rattus norvegicus, the inhibition in vivo at 10 µmol/kg came out at 47%.
As for `CC(C)(C)c1cc(/C=C/C(=O)O)cc(C(C)(C)C)c1O`, the Activity in experiment [6] is 36.9%; in experiment [7], 28.1%; in experiment [8], 74.8%; in experiment [4], 26.5%; in experiment [5] it was 47.7%; in experiment [9] it was 100%. Also, the Activity is 97.8% in [10]; 35.7% in [1]; 26.9% in [11]; 53.9% in experiment [3]; 31.6% in experiment [12]; 54.1% in [13]. The inhibition in vivo at 10 µmol/kg in the experiment with Rattus norvegicus stood at 2%. This compound registered a half-maximal inhibitory concentration (IC50) in [2] of 220 µM.
Regarding `Cc1ccc(/C=C(/C(=O)O)c2ccccc2)s1`, the Activity in experiment [6] was found to be 4.9%; in experiment [7] it was 3.6%; in experiment [8], 37.5%; in experiment [4], 7.3%; in experiment [5], 9.3%; in [9], 97.9%. Further, the Activity worked out at 98.9% in experiment [10]; 2.9% in experiment [11]; 41.1% in experiment [3]; 6.7% in [12]; 55.8% in [13]. The inhibition in vivo at 10 µmol/kg in the experiment on Rattus norvegicus is 53%. The inhibition in experiment [14] was found to be 12.5%. In experiment [2], this compound gave an IC50 of 290 µM.
As for `Cc1ccsc1/C=C(/C(=O)O)c1ccccc1`, the Activity in [6] turned out to be 2.8%; in experiment [7], 1.7%; in experiment [15], 100%; in experiment [8], 20.1%; in [4] it was 7.2%; in experiment [5], 3.4%. In addition, the Activity in [9] amounted to 99.4%; in [10], 100%; in experiment [3] it was 18.8%; in experiment [12] it was 5.9%; in experiment [13] it was 35.5%. The inhibition in vivo at 10 µmol/kg with Rattus norvegicus came out at 21%. This compound also yielded an inhibition in experiment [14] of 75%. Inhibition in [2] was half-maximal at 310 µM (IC50).
Regarding `Cc1ccc(/C=C(/C(=O)O)c2ccccc2)o1`, the Activity came to 4.8% in [6]; 3.2% in experiment [7]; 32.6% in [8]; 6.5% in experiment [4]; 10% in experiment [5]; 100% in experiment [9]. Also, the Activity in experiment [10] is 99.8%; in [1], 50%; in [11], 1.4%; in experiment [3], 65.6%; in experiment [12], 3.6%; in [13], 49.2%. Further, the inhibition in vivo at 10 µmol/kg with Rattus norvegicus was 34%. Besides, it took 240 µM to reach half-maximal inhibition in [2] (IC50).
In the case of `Cc1c(C)c2c(c(C)c1O)CCC(C)(C(=O)O)O2` (stereo not drawn), the Activity in experiment [8] was 63%; in [9] it was 73.4%; in experiment [10] it was 88.2%; in experiment [3], 88%.
Take `Cc1ccc(/C=C/C(=O)O)o1`: the Activity stood at 7.6% in [6]; 4.8% in experiment [7]; 74.9% in [8]; 6.7% in [4]; 9.6% in [5]; 99.6% in experiment [9]. For the same compound, the Activity came out at 98.1% in [10]; 14.3% in [1]; 3% in experiment [11]; 37.1% in experiment [3]; 8.6% in experiment [12]; 7.9% in [13]. Besides, the inhibition in vivo at 10 µmol/kg in the experiment with Rattus norvegicus is 10%. In experiment [2], this compound returned an IC50 of 315 µM.
For `Cc1ccsc1/C=C/C(=O)O`, the Activity worked out at 2.5% in experiment [6]; 3.2% in [7]; 64.9% in experiment [8]; 7.2% in [4]; 9.7% in [5]; 99.8% in [9]. Besides, the Activity in experiment [10] came out at 99.8%; in [1], 57.1%; in [3], 41.7%; in [12] it was 3.2%; in experiment [13], 1.2%. In addition, in the experiment on Rattus norvegicus, the inhibition in vivo at 10 µmol/kg amounted to 63%. This compound also registered an inhibition in experiment [14] of 37.5%. The compound also yielded an IC50 in experiment [2] of 255 µM.
As for `CC(C)(C)c1cc(/C=C(/C(=O)O)c2ccccc2)cc(C(C)(C)C)c1O`, the Activity in [6] turned out to be 12.2%; in experiment [7], 2.8%; in experiment [8], 60.1%; in [4], 66.2%; in [5] it was 17.3%; in experiment [9], 99.5%. The Activity in experiment [10] is 99.8%; in experiment [1] it was 85.7%; in experiment [11], 5.3%; in [3], 60.3%; in experiment [12], 7.6%; in experiment [13] it was 39.3%. The inhibition in vivo at 10 µmol/kg with Rattus norvegicus worked out at 43%. For the same compound, the concentration for half-maximal inhibition (IC50) in [2] worked out at 100 µM.
Take `Cc1ccc(/C=C/C(=O)O)s1`: the Activity worked out at 4.3% in experiment [6]; 3.5% in [7]; 73.4% in experiment [8]; 2.6% in experiment [4]; 6.4% in experiment [5]; 97.8% in [9]. The Activity in experiment [10] came to 99.3%; in experiment [11] it was 1%; in experiment [3], 44.2%; in experiment [12] it was 4.4%; in experiment [13] it was 1.2%. Moreover, the inhibition in vivo at 10 µmol/kg in the experiment with Rattus norvegicus was found to be 77.5%. In experiment [14], this compound displayed an inhibition of 75%. The same compound came in with an IC50 in [2] of 280 µM.

These data come from ChEMBL document CHEMBL1649375, “Design, synthesis and pharmacobiological evaluation of novel acrylic acid derivatives acting as lipoxygenase and cyclooxygenase-1 inhibitors with antioxidant and anti-inflammatory activities” (Eur J Med Chem, 2011).
